Data published in ChEMBL document CHEMBL5724801, “EUbOPEN Chemogenomics Library - Multiplex” (2024).
Values joined by “and” are separate entries in the source; they are usually repeats but may differ in a detail not shown here. Equal values may be shown once.

Tested on: HEK-293T
Assay: Multiplex assay against HEK293T
Assay type: toxicity, cell-based
Conditions: human
Procedure, shortened: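 At seeding, live cells were stained with Hoechst33342, BioTracker Green Microtubule Cytoskeleton Dye, MitoTracker Red and Annexin V Alexa Fluor 680. After compound addition they were imaged on a CQ1 microscope at 37°C and 5% CO2, and CellPathfinder machine-learning gating sorted them into Hoechst high-intensity objects or normal cells, with normal cells further split into healthy, pyknosed or fragmented nuclei and pyknosed cells into mitotic or apoptotic. Tubulin, mitochondrial-mass and membrane-permeability phenotypes are given as per cents of cells with healthy nuclei.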

[1] = 12 h, 1 µM, compound concentration 1 uM
[2] = 12 h, 10 µM, compound concentration 10 uM
[3] = 24 h, 1 µM, compound concentration 1 uM
[4] = 24 h, 10 µM, compound concentration 10 uM
[5] = 48 h, 1 µM, compound concentration 1 uM
[6] = 48 h, 10 µM, compound concentration 10 uM

SMILES: CCCC(CCC)C(=O)O [VALPROIC ACID]
- Population Apoptotic (%) [1]: 39% and 28%
- Population Fragmented Nuclei (%) [1]: 6% and 5%
- Population Healthy Nuclei (%) [1]: 81% and 79%
- Population Hoechst High Intensity Objects (%) [1]: 6% and 5%
- Population Membrane Permeable-Phenotype (%) [1]: 0%
- Population Mitochondria Different-Phenotype (%) [1]: 29% and 46%
- Population Mitotic Cells (%) [1]: 60% and 71%
- Population Normal (%) [1]: 93% and 94%
- Population Pyknosed Nuclei (%) [1]: 12% and 15%
- Population Tubulin-Different-Phenotype (%) [1]: 20% and 16%
- Total Cell Count [1]: 513 and 367
- Population Apoptotic (%) [2]: 34% and 44%
- Population Fragmented Nuclei (%) [2]: 6% and 7%
- Population Healthy Nuclei (%) [2]: 82% and 81%
- Population Hoechst High Intensity Objects (%) [2]: 6%
- Population Membrane Permeable-Phenotype (%) [2]: 0%
- Population Mitochondria Different-Phenotype (%) [2]: 40% and 49%
- Population Mitotic Cells (%) [2]: 66% and 55%
- Population Normal (%) [2]: 93%
- Population Pyknosed Nuclei (%) [2]: 11%
- Population Tubulin-Different-Phenotype (%) [2]: 26% and 20%
- Total Cell Count [2]: 455 and 446
- Population Apoptotic (%) [3]: 28% and 45%
- Population Fragmented Nuclei (%) [3]: 8% and 6%
- Population Healthy Nuclei (%) [3]: 78% and 83%
- Population Hoechst High Intensity Objects (%) [3]: 4%
- Population Membrane Permeable-Phenotype (%) [3]: 1% and 0%
- Population Mitochondria Different-Phenotype (%) [3]: 22% and 26%
- Population Mitotic Cells (%) [3]: 71% and 54%
- Population Normal (%) [3]: 95%
- Population Pyknosed Nuclei (%) [3]: 12% and 9%
- Population Tubulin-Different-Phenotype (%) [3]: 16% and 10%
- Total Cell Count [3]: 663 and 469
- Population Apoptotic (%) [4]: 28% and 23%
- Population Fragmented Nuclei (%) [4]: 9% and 8%
- Population Healthy Nuclei (%) [4]: 81% and 86%
- Population Hoechst High Intensity Objects (%) [4]: 4% and 3%
- Population Membrane Permeable-Phenotype (%) [4]: 0%
- Population Mitochondria Different-Phenotype (%) [4]: 16% and 30%
- Population Mitotic Cells (%) [4]: 71% and 76%
- Population Normal (%) [4]: 95% and 96%
- Population Pyknosed Nuclei (%) [4]: 9% and 5%
- Population Tubulin-Different-Phenotype (%) [4]: 15% and 11%
- Total Cell Count [4]: 649 and 593
- Population Apoptotic (%) [5]: 19% and 36%
- Population Fragmented Nuclei (%) [5]: 14% and 10%
- Population Healthy Nuclei (%) [5]: 78% and 81%
- Population Hoechst High Intensity Objects (%) [5]: 2% and 3%
- Population Membrane Permeable-Phenotype (%) [5]: 3% and 1%
- Population Mitochondria Different-Phenotype (%) [5]: 11% and 17%
- Population Mitotic Cells (%) [5]: 80% and 63%
- Population Normal (%) [5]: 97% and 96%
- Population Pyknosed Nuclei (%) [5]: 6% and 8%
- Population Tubulin-Different-Phenotype (%) [5]: 9% and 10%
- Total Cell Count [5]: 1112 and 700
- Population Apoptotic (%) [6]: 21% and 27%
- Population Fragmented Nuclei (%) [6]: 15% and 13%
- Population Healthy Nuclei (%) [6]: 79% and 82%
- Population Hoechst High Intensity Objects (%) [6]: 3% and 1%
- Population Membrane Permeable-Phenotype (%) [6]: 1% and 2%
- Population Mitochondria Different-Phenotype (%) [6]: 11% and 12%
- Population Mitotic Cells (%) [6]: 78% and 72%
- Population Normal (%) [6]: 96% and 98%
- Population Pyknosed Nuclei (%) [6]: 5% and 4%
- Population Tubulin-Different-Phenotype (%) [6]: 9% and 6%
- Total Cell Count [6]: 1088 and 947

SMILES: Cc1cc(-c2ccc3c(c2)CC[C@H]3N2CC3(CCN(C(=O)Cc4cn5cc(C)sc5n4)CC3)C2)ncn1 [PF-5190457]
- Population Apoptotic (%) [1]: 36% and 47%
- Population Fragmented Nuclei (%) [1]: 5% and 8%
- Population Healthy Nuclei (%) [1]: 83% and 72%
- Population Hoechst High Intensity Objects (%) [1]: 5% and 10%
- Population Membrane Permeable-Phenotype (%) [1]: 0%
- Population Mitochondria Different-Phenotype (%) [1]: 40% and 53%
- Population Mitotic Cells (%) [1]: 63% and 52%
- Population Normal (%) [1]: 94% and 89%
- Population Pyknosed Nuclei (%) [1]: 11% and 19%
- Population Tubulin-Different-Phenotype (%) [1]: 25% and 22%
- Total Cell Count [1]: 418 and 258
- Population Apoptotic (%) [2]: 40% and 54%
- Population Fragmented Nuclei (%) [2]: 9% and 3%
- Population Healthy Nuclei (%) [2]: 75% and 80%
- Population Hoechst High Intensity Objects (%) [2]: 11% and 8%
- Population Membrane Permeable-Phenotype (%) [2]: 0%
- Population Mitochondria Different-Phenotype (%) [2]: 53% and 70%
- Population Mitotic Cells (%) [2]: 60% and 45%
- Population Normal (%) [2]: 88% and 91%
- Population Pyknosed Nuclei (%) [2]: 14% and 16%
- Population Tubulin-Different-Phenotype (%) [2]: 37% and 40%
- Total Cell Count [2]: 455 and 322
- Population Apoptotic (%) [3]: 21% and 45%
- Population Fragmented Nuclei (%) [3]: 8% and 11%
- Population Healthy Nuclei (%) [3]: 77% and 78%
- Population Hoechst High Intensity Objects (%) [3]: 2% and 7%
- Population Membrane Permeable-Phenotype (%) [3]: 0% and 1%
- Population Mitochondria Different-Phenotype (%) [3]: 24% and 35%
- Population Mitotic Cells (%) [3]: 78% and 54%
- Population Normal (%) [3]: 97% and 92%
- Population Pyknosed Nuclei (%) [3]: 13% and 9%
- Population Tubulin-Different-Phenotype (%) [3]: 16% and 11%
- Total Cell Count [3]: 549 and 352
- Population Apoptotic (%) [4]: 25% and 36%
- Population Fragmented Nuclei (%) [4]: 10% and 5%
- Population Healthy Nuclei (%) [4]: 75% and 81%
- Population Hoechst High Intensity Objects (%) [4]: 5% and 6%
- Population Membrane Permeable-Phenotype (%) [4]: 1% and 0%
- Population Mitochondria Different-Phenotype (%) [4]: 28% and 51%
- Population Mitotic Cells (%) [4]: 74% and 63%
- Population Normal (%) [4]: 94% and 93%
- Population Pyknosed Nuclei (%) [4]: 14% and 13%
- Population Tubulin-Different-Phenotype (%) [4]: 30% and 23%
- Total Cell Count [4]: 638 and 425
- Population Apoptotic (%) [5]: 25% and 39%
- Population Fragmented Nuclei (%) [5]: 14% and 12%
- Population Healthy Nuclei (%) [5]: 79% and 80%
- Population Hoechst High Intensity Objects (%) [5]: 1% and 3%
- Population Membrane Permeable-Phenotype (%) [5]: 1%
- Population Mitochondria Different-Phenotype (%) [5]: 18% and 21%
- Population Mitotic Cells (%) [5]: 74% and 60%
- Population Normal (%) [5]: 98% and 96%
- Population Pyknosed Nuclei (%) [5]: 5% and 6%
- Population Tubulin-Different-Phenotype (%) [5]: 9% and 10%
- Total Cell Count [5]: 873 and 531
- Population Apoptotic (%) [6]: 24% and 46%
- Population Fragmented Nuclei (%) [6]: 14% and 13%
- Population Healthy Nuclei (%) [6]: 77% and 78%
- Population Hoechst High Intensity Objects (%) [6]: 2% and 4%
- Population Membrane Permeable-Phenotype (%) [6]: 0%
- Population Mitochondria Different-Phenotype (%) [6]: 27% and 32%
- Population Mitotic Cells (%) [6]: 76% and 53%
- Population Normal (%) [6]: 97% and 95%
- Population Pyknosed Nuclei (%) [6]: 8%
- Population Tubulin-Different-Phenotype (%) [6]: 20%
- Total Cell Count [6]: 927 and 520

SMILES: COCCNc1nc2ccc(C#CC3(O)CCCCC3)cc2n1-c1ccnc(N)n1
- Population Apoptotic (%) [1]: 9.87% and 12.26%
- Population Fragmented Nuclei (%) [1]: 1.33% and 5.34%
- Population Hoechst High Intensity Objects (%) [1]: 0%
- Population Membrane Permeable-Phenotype (%) [1]: 1.82% and 0%
- Population Mitotic Cells (%) [1]: 90.13% and 87.74%
- Population Normal (%) [1]: 100%
- Population Pyknosed Nuclei (%) [1]: 40.32% and 80.92%
- Total Cell Count [1]: 377 and 131
- Population Apoptotic (%) [2]: 17.15% and 7.53%
- Population Fragmented Nuclei (%) [2]: 0.29% and 2.41%
- Population Hoechst High Intensity Objects (%) [2]: 0%
- Population Membrane Permeable-Phenotype (%) [2]: 0%
- Population Mitotic Cells (%) [2]: 82.85% and 92.47%
- Population Normal (%) [2]: 100%
- Population Pyknosed Nuclei (%) [2]: 68.29% and 87.95%
- Population Tubulin-Different-Phenotype (%) [2]: 29.09% and 56.25%
- Total Cell Count [2]: 350 and 166
- Population Apoptotic (%) [3]: 11.24% and 8.33%
- Population Fragmented Nuclei (%) [3]: 1.68% and 2.99%
- Population Healthy Nuclei (%) [3]: 69.92% and 32.34%
- Population Hoechst High Intensity Objects (%) [3]: 0% and 0.6%
- Population Membrane Permeable-Phenotype (%) [3]: 2.88% and 1.85%
- Population Mitochondria Different-Phenotype (%) [3]: 12.5% and 16.67%
- Population Mitotic Cells (%) [3]: 88.76% and 91.67%
- Population Normal (%) [3]: 100% and 99.4%
- Population Pyknosed Nuclei (%) [3]: 28.4% and 64.67%
- Population Tubulin-Different-Phenotype (%) [3]: 6.49% and 5.56%
- Population Apoptotic (%) [4]: 30% and 31.16%
- Population Fragmented Nuclei (%) [4]: 0.22% and 1.23%
- Population Hoechst High Intensity Objects (%) [4]: 0.22% and 0%
- Population Membrane Permeable-Phenotype (%) [4]: 1% and 0%
- Population Mitochondria Different-Phenotype (%) [4]: 22.89% and 17.39%
- Population Mitotic Cells (%) [4]: 70% and 68.84%
- Population Normal (%) [4]: 99.78% and 100%
- Population Pyknosed Nuclei (%) [4]: 55.31% and 84.66%
- Population Tubulin-Different-Phenotype (%) [4]: 37.81% and 21.74%
- Total Cell Count [4]: 453 and 163
- Population Apoptotic (%) [5]: 6.04% and 14.1%
- Population Fragmented Nuclei (%) [5]: 1.77% and 1.97%
- Population Healthy Nuclei (%) [5]: 86.69% and 67.32%
- Population Hoechst High Intensity Objects (%) [5]: 0.06% and 0%
- Population Membrane Permeable-Phenotype (%) [5]: 6.87% and 2.34%
- Population Mitochondria Different-Phenotype (%) [5]: 9.94% and 24.56%
- Population Mitotic Cells (%) [5]: 93.96% and 85.9%
- Population Normal (%) [5]: 99.94% and 100%
- Population Pyknosed Nuclei (%) [5]: 11.53% and 30.71%
- Population Apoptotic (%) [6]: 18.78% and 26.09%
- Population Fragmented Nuclei (%) [6]: 0.76% and 2.91%
- Population Healthy Nuclei (%) [6]: 68.15% and 30.1%
- Population Hoechst High Intensity Objects (%) [6]: 0.25% and 0%
- Population Membrane Permeable-Phenotype (%) [6]: 2.79% and 1.61%
- Population Mitochondria Different-Phenotype (%) [6]: 59.96% and 58.06%
- Population Mitotic Cells (%) [6]: 81.22% and 73.91%
- Population Normal (%) [6]: 99.75% and 100%
- Population Pyknosed Nuclei (%) [6]: 31.09% and 66.99%
